A short description of data set [1]: Cytotoxicity against human fibroblast cells expressing p53 wild type assessed as cell viability at 1 uM after 24 hrs by MTT assay. The conditions noted are these: read-out: Activity. The class given is cell-based. The method in brief:
(§1)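 Cells were exposed to compound at 1 µM for 24 h, then growth and viability were read by MTT assay. Media: A375 in DMEM; RPMI7951 and MCF-7 in MEM; A549 in RPMI1640; H1299 in DMEM-F12; all with 10% FCS and penicillin/streptomycin, at 37 °C and 5% CO2. Fibroblasts came from adult foreskin. DMSO stocks were 10 mM.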

The test system of data set [2] is A-375. As to the kind of experiment: Induction of apoptosis in human A375 cells expressing p53 wild type assessed as increase in cleaved caspase-3 levels at 0.5 uM after 24 hrs by western blot analysis. In kind it is functional, cell-based. The method in brief:
(§2)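 A375 cells were exposed to 0.5 µM for 24 h, and lysates were immunoblotted with specific antibodies (p53, Cdc25c, p-Chk1, Bcl-xL, PARP, caspase-3). GAPDH served as loading control. Three independent experiments.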
A general note: A western blot detects proteins with antibodies after separation by electrophoresis.

The test system of data set [3] is A-375. As to the kind of experiment: Induction of apoptosis in human A375 cells expressing p53 wild type assessed as lysosomal H+ concentration at 0.5 uM after 24 and 48 hrs by flow cytometric analysis. In kind it is functional, cell-based. The procedure, abridged: (§3)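 Cells were loaded with LysoTracker Green (75 nM) for 15 min at 37 °C before treatment with 0.5 µM for the indicated times. After washing, mean fluorescence was quantified by flow cytometry. For p53 knockdown, A375 cells (6 × 10^4/well, antibiotic-free DMEM) were transfected with 30 nM tp53 siRNA or non-target siRNA using Lipofectamine RNAiMAX and harvested at 24 h.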

The test system of data set [4] is A-375. Put plainly: Induction of apoptosis in human A375 cells transfected with siRNA p53 assessed as decrease in lysosomal H+ concentration at 0.5 uM after 24 and 48 hrs by flow cytometric analysis. The class given is functional, cell-based. The method in brief:
as §3
For orientation: In flow cytometry, cells or beads pass a laser one at a time.

The test system of data set [5] is A-375. Put plainly: Effect on cell cycle distribution in human A375 cells expressing p53 wild type assessed as number of cells at G0/G1 phase at 0.5 uM after 24 hrs by FACS analysis Rvb = 74.1 %). The class given is functional.
Data set [6] concerns A-375. As to the kind of experiment: Effect on cell cycle distribution in human A375 cells expressing p53 wild type assessed as number of cells at S-phase at 0.5 uM after 24 hrs by FACS analysis (reference value: 13.8 %). In kind it is functional.
Data set [7] has as its system A-375. As to the kind of experiment: Increase in Chk1 phosphorylation in human A375 cells expressing p53 wild type at 0.5 uM after 24 hrs by western blot analysis. The class given is functional, cell-based. The method in brief: as §2
Data set [8] deals with A-375. Put plainly: Induction of apoptosis in human A375 cells expressing p53 wild type assessed as increase in p53 mRNA level by RT- qPCR analysis. In kind it is functional, cell-based. The conditions noted are these: TDE = time-dependent effect. The method in brief: (§4)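 Quantitative real-time PCR on A375 cells over a time course, measuring p53, bax and bcl-xl mRNA normalized to GAPDH mRNA.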
Background: Quantitative PCR measures a nucleic acid by following its amplification.

Data set [9] has as its system RPMI-7951. Put plainly: Induction of apoptosis in human RPMI7951 cells expressing p53 mutant assessed as decrease in lysosomal H+ concentration at 0.5 uM after 24 and 48 hrs by flow cytometric analysis. The class given is functional, cell-based. The procedure, abridged:
as §3

In data set [10] the test system is A549. As to the kind of experiment: Cytotoxicity against human A549 cells assessed as cell viability at 1 uM after 24 hrs by MTT assay. In kind it is functional. Conditions: A549, 24 h, read-out: Activity. The method in brief:
as §1

In data set [11] the test system is B16. As to the kind of experiment: Antitumor activity against mouse B16 cells xenografted in ICR mouse assessed as decrease in tumor growth administered via interavenous. In kind it is functional, cell-based. The procedure, abridged:
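Female ICR mice, seven weeks old, inoculated s.c. in the footpad with 1 × 10^6 B16 cells in 20 µl PBS. Once tumors reached a mean diameter of 4-7 mm (day 0), mice were randomized into groups of three and dosed i.v. at 0, 2, 4 mg/kg. Two perpendicular tumor diameters and body weight were taken at least 3 times weekly. T/C% was calculated from relative tumor volume; body weight is expressed as % of day 0. Statistics by t-test.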

Data set [12] has as its system A-375. As to the kind of experiment: Induction of apoptosis in human A375 cells expressing p53 wild type assessed as decrease in Bcl-xl levels at 0.5 uM after 24 hrs by western blot analysis. In kind it is functional, cell-based. The method in brief: as §2
For data set [13], the system named is A-375. As to the kind of experiment: Induction of apoptosis in human A375 cells expressing p53 wild type assessed as increase in bax mRNA level by RT- qPCR analysis. The class given is functional, cell-based. Conditions: TDE = time-dependent effect. The method in brief:
as §4

Here are results for 1 molecule from ChEMBL document CHEMBL3763092, “Design and synthesis of pyrrolobenzodiazepine-gallic hybrid agents as p53-dependent and -independent apoptogenic signaling in melanoma cells” (Eur J Med Chem, 2016).

The source made the active and inactive calls. The rule behind the calls is not given here.

Consider `COc1cc2c(cc1OCCCCOc1cc(OC)c(OC)c(OC)c1)N=C[C@@H]1CCCN1C2=O`, for which the viability at 24 h, 1 µM in [1] is 109%. In addition, the result in data set [2], in data set [4], in [7], in data set [9] and in data set [12] was Active. The result in data set [3] was inactive. Besides, the Activity is 32.6% in data set [5], 47.9% in data set [6], “tde” in data set [8] and “tde” in data set [13]. Besides, the viability at 1 µM in [10] worked out at 77.9%. In addition, the inhibition entry in [11] was “Dose-dependent effect”.
